Results collected from several papers.
Each line is one published result; the experiments were not run side by side.
Effect on: cell growth or viability

Structure (SMILES) | cell line | technique | concentration | time | setting | endpoint | result
C[C@@H]1CC[C@@H]([C@](C)(O)CNCc2ccccc2)[C@H](OCc2ccccc2)C1 | A2780 | MTT | 10 µM | 72 h | – | inhibition | 91.6%
O=C(c1ccc(Oc2ccc(Br)cc2)c([N+](=O)[O-])c1)C(Cl)Cl | NCI-H1650 | MTT | 2.5 µM | – | – | inhibition | 96.1%
O=C(O)c1cccnc1Nc1cccc(C(F)(F)F)c1 | NCI-H28 | CCK-8 | – | 72 h | – | GI50 | > 40000 nM
COc1ccccc1CNC[C@@](C)(O)[C@@H]1CC[C@@H](C)C[C@H]1OCc1ccccc1 | A2780 | MTT | 10 µM | 72 h | – | inhibition | 58.5%
O=C(c1ccc(Oc2ccc3cc(Br)ccc3c2Cl)c([N+](=O)[O-])c1)C(Cl)Cl | NCI-H1650 | MTT | 2.5 µM | – | – | inhibition | 97%
C[C@@H]1CC[C@@H]([C@](C)(O)Cn2ccnc2)[C@H](OCc2ccccc2)C1 | A2780 | MTT | 30 µM | 72 h | – | inhibition | 39.5%
CC(=O)c1ccc(Oc2ccc(C(=O)C(Cl)Cl)cc2[N+](=O)[O-])cc1 | NCI-H1650 | MTT | 2.5 µM | – | – | inhibition | 96.4%
C=C(F)C(=O)N1CCN(c2nc(OC[C@@H]3CCCN3C)nc3c2CCN(c2cccc4cccc(Cl)c24)C3)C[C@@H]1CC#N | UMUC3 | ATP luminescence | – | – | 3D culture | IC50 | 8.43 nM
CC(=O)Nc1ccc(Oc2ccc(C(=O)C(Cl)Cl)cc2[N+](=O)[O-])cc1 | NCI-H1650 | MTT | 2.5 µM | – | – | inhibition | 97.6%
C[C@@H]1CC[C@@H]([C@@](O)(CNCc2ccccc2)COCc2ccc(F)cc2)[C@H](OCc2ccc(F)cc2)C1 | A2780 | MTT | 30 µM | 72 h | – | inhibition | 98.5%
COc1cccc2c1C(=O)c1c(O)c3c(c(O)c1C2=O)C[C@@](O)(C(=O)CO)C[C@@H]3O[C@H]1C[C@H](N)[C@H](O)[C@H](C)O1 | Caco-2 | MTT | 6.25 µg/mL | 48 h | serum-free | viability | 62.1%
COc1nc(NCc2cn(-c3ccc(NC(=O)c4ccc(Br)cc4)cc3)nn2)nc(OC)n1 | Caco-2 | MTT | – | 72 h | – | IC50 | 689 nM
O=C1CC[C@@H](COc2ccc(C(=O)C(Cl)Cl)cc2[N+](=O)[O-])N1 | NCI-H1650 | MTT | 2.5 µM | – | – | inhibition | 29.8%
C[C@@H]1CC[C@@H]([C@](O)(CNCc2ccccc2)COCc2ccccc2)[C@H](OCc2ccccc2)C1 | A2780 | MTT | 10 µM | 72 h | – | inhibition | 90.4%
COc1nc(NCc2cn(-c3ccc(NC(=O)c4ccc(F)cc4)cc3)nn2)nc(OC)n1 | Caco-2 | MTT | – | 72 h | – | IC50 | 550 nM
O=C(c1ccccc1)c1ccc(Oc2ccc(C(=O)C(Cl)Cl)cc2[N+](=O)[O-])cc1 | NCI-H1650 | MTT | 2.5 µM | – | – | inhibition | 96.5%
COc1nc(NCc2cn(-c3ccc(C(=O)Nc4ccc(Br)cc4)cc3)nn2)nc(OC)n1 | Caco-2 | MTT | – | 72 h | – | IC50 | 674 nM
C[C@@H]1CC[C@@H]([C@](C)(O)CNCc2cccc(F)c2)[C@H](OCc2ccccc2)C1 | A2780 | MTT | 30 µM | 72 h | – | inhibition | 98.8%
O=C(O)c1ccccc1Nc1cccc(C(F)(F)F)c1 | NCI-H28 | CCK-8 | – | 72 h | – | GI50 | > 40000 nM
O=C(NO)c1ccc(CNc2nc3cccc(-c4ccc5c(c4)OCO5)n3n2)cc1 | HT-29 | SRB | – | – | – | GI50 | 510 nM
O=C(c1ccc(Oc2ccc3oc(=O)ccc3c2)c([N+](=O)[O-])c1)C(Cl)Cl | NCI-H1650 | MTT | 2.5 µM | – | – | inhibition | 96.8%
C=CC(=O)NC1CCN(c2ncc3ncnc(Nc4ccc(Oc5ccc6c(c5)ncn6C)c(C)c4)c3n2)CC1 | LoVo | – | – | – | – | EC50 | 11.8 nM
COc1ccc(COC[C@@](O)(CNCc2ccc(F)cc2)[C@@H]2CC[C@@H](C)C[C@H]2OCc2ccc(OC)cc2)cc1 | A2780 | MTT | 30 µM | 72 h | – | inhibition | 100%
O=C1c2ccccc2C(=O)c2c(Oc3ccc(C(=O)C(Cl)Cl)cc3[N+](=O)[O-])cccc21 | NCI-H1650 | MTT | 2.5 µM | – | – | inhibition | 28.7%
C[C@@H]1CC[C@@H]([C@](O)(CNCc2cccc3ccccc23)COCc2ccccc2)[C@H](OCc2ccccc2)C1 | A2780 | MTT | 10 µM | 72 h | – | inhibition | 90.7%
COc1nc(NCc2cn(-c3ccc(NC(=O)c4ccc(C(F)(F)F)cc4)cc3)nn2)nc(OC)n1 | Caco-2 | MTT | – | 72 h | – | IC50 | 566 nM
